Data from ChEMBL document CHEMBL5724801, “EUbOPEN Chemogenomics Library - Multiplex” (2024).
“And” between values parts separate entries of the source, which are not always exact repeats. Identical values can stand only once.

System: U2OS
Assay: Multiplex assay against U2OS
Assay type: toxicity, cell-based
Conditions: human
In short: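 Cells were classed with CellPathfinder machine-learning gating, first as Hoechst high-intensity objects or normal cells, then (normal cells) as healthy, pyknosed or fragmented nuclei, and finally (pyknosed cells) as mitotic or apoptotic. Staining of live cells at seeding used Hoechst33342, BioTracker Green Microtubule Cytoskeleton Dye, MitoTracker Red and Annexin V Alexa Fluor 680, with imaging on a CQ1 microscope at 37°C and 5% CO2 after compound addition. Tubulin, mitochondrial-mass and membrane-permeability phenotypes are per cents of healthy-nucleus cells.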

[1] = 12 h, 1 µM, compound concentration 1 uM
[2] = 12 h, 10 µM, compound concentration 10 uM
[3] = 24 h, 1 µM, compound concentration 1 uM
[4] = 24 h, 10 µM, compound concentration 10 uM
[5] = 48 h, 1 µM, compound concentration 1 uM
[6] = 48 h, 10 µM, compound concentration 10 uM

Structure (SMILES): COCCn1c(C)c(C)s/c1=N\C(=O)C1C(C)(C)C1(C)C
- Population Apoptotic (%) [1]: 88% and 71%
- Population Fragmented Nuclei (%) [1]: 24% and 20%
- Population Healthy Nuclei (%) [1]: 69% and 74%
- Population Hoechst High Intensity Objects (%) [1]: 0%
- Population Membrane Permeable-Phenotype (%) [1]: 8% and 11%
- Population Mitochondria Different-Phenotype (%) [1]: 1% and 3%
- Population Mitotic Cells (%) [1]: 11% and 28%
- Population Normal (%) [1]: 99% and 100%
- Population Pyknosed Nuclei (%) [1]: 6% and 5%
- Population Tubulin-Different-Phenotype (%) [1]: 3% and 5%
- Total Cell Count [1]: 271 and 135
- Population Apoptotic (%) [2]: 73% and 80%
- Population Fragmented Nuclei (%) [2]: 33% and 20%
- Population Healthy Nuclei (%) [2]: 52% and 68%
- Population Hoechst High Intensity Objects (%) [2]: 2% and 0%
- Population Membrane Permeable-Phenotype (%) [2]: 10% and 9%
- Population Mitochondria Different-Phenotype (%) [2]: 4% and 3%
- Population Mitotic Cells (%) [2]: 26% and 20%
- Population Normal (%) [2]: 97% and 100%
- Population Pyknosed Nuclei (%) [2]: 13% and 11%
- Population Tubulin-Different-Phenotype (%) [2]: 5% and 4%
- Total Cell Count [2]: 220 and 135
- Population Apoptotic (%) [3]: 89% and 83%
- Population Fragmented Nuclei (%) [3]: 18%
- Population Healthy Nuclei (%) [3]: 75% and 77%
- Population Hoechst High Intensity Objects (%) [3]: 0%
- Population Membrane Permeable-Phenotype (%) [3]: 5% and 9%
- Population Mitochondria Different-Phenotype (%) [3]: 3%
- Population Mitotic Cells (%) [3]: 10% and 16%
- Population Normal (%) [3]: 99%
- Population Pyknosed Nuclei (%) [3]: 6% and 3%
- Population Tubulin-Different-Phenotype (%) [3]: 2% and 4%
- Total Cell Count [3]: 314 and 157
- Population Apoptotic (%) [4]: 80% and 88%
- Population Fragmented Nuclei (%) [4]: 28% and 21%
- Population Healthy Nuclei (%) [4]: 58% and 66%
- Population Hoechst High Intensity Objects (%) [4]: 1%
- Population Membrane Permeable-Phenotype (%) [4]: 8% and 10%
- Population Mitochondria Different-Phenotype (%) [4]: 8% and 1%
- Population Mitotic Cells (%) [4]: 19% and 11%
- Population Normal (%) [4]: 98%
- Population Pyknosed Nuclei (%) [4]: 12%
- Population Tubulin-Different-Phenotype (%) [4]: 2% and 9%
- Total Cell Count [4]: 257 and 141
- Population Apoptotic (%) [5]: 94% and 100%
- Population Fragmented Nuclei (%) [5]: 12% and 15%
- Population Healthy Nuclei (%) [5]: 79%
- Population Hoechst High Intensity Objects (%) [5]: 1%
- Population Membrane Permeable-Phenotype (%) [5]: 5% and 9%
- Population Mitochondria Different-Phenotype (%) [5]: 2% and 1%
- Population Mitotic Cells (%) [5]: 5% and 0%
- Population Normal (%) [5]: 98%
- Population Pyknosed Nuclei (%) [5]: 8% and 4%
- Population Tubulin-Different-Phenotype (%) [5]: 4% and 5%
- Total Cell Count [5]: 459 and 218
- Population Apoptotic (%) [6]: 81% and 96%
- Population Fragmented Nuclei (%) [6]: 22% and 15%
- Population Healthy Nuclei (%) [6]: 62% and 71%
- Population Hoechst High Intensity Objects (%) [6]: 2% and 1%
- Population Membrane Permeable-Phenotype (%) [6]: 11% and 4%
- Population Mitochondria Different-Phenotype (%) [6]: 4%
- Population Normal (%) [6]: 97% and 98%
- Population Pyknosed Nuclei (%) [6]: 14% and 12%
- Population Tubulin-Different-Phenotype (%) [6]: 5% and 2%
- Total Cell Count [6]: 305 and 206

Structure (SMILES): N#Cc1cc(F)cc(-c2nc(-c3ccc(F)cn3)no2)c1
- Population Apoptotic (%) [1]: 55% and 100%
- Population Fragmented Nuclei (%) [1]: 24% and 17%
- Population Healthy Nuclei (%) [1]: 65% and 79%
- Population Hoechst High Intensity Objects (%) [1]: 1% and 0%
- Population Membrane Permeable-Phenotype (%) [1]: 5% and 6%
- Population Mitochondria Different-Phenotype (%) [1]: 0% and 5%
- Population Normal (%) [1]: 98% and 99%
- Population Pyknosed Nuclei (%) [1]: 10% and 4%
- Population Tubulin-Different-Phenotype (%) [1]: 3% and 2%
- Total Cell Count [1]: 178 and 101
- Population Apoptotic (%) [2]: 76% and 88%
- Population Fragmented Nuclei (%) [2]: 33% and 12%
- Population Healthy Nuclei (%) [2]: 59% and 81%
- Population Hoechst High Intensity Objects (%) [2]: 1%
- Population Membrane Permeable-Phenotype (%) [2]: 8% and 7%
- Population Mitochondria Different-Phenotype (%) [2]: 2% and 4%
- Population Mitotic Cells (%) [2]: 23% and 11%
- Population Normal (%) [2]: 98%
- Population Pyknosed Nuclei (%) [2]: 6%
- Population Tubulin-Different-Phenotype (%) [2]: 2% and 1%
- Total Cell Count [2]: 196 and 151
- Population Apoptotic (%) [3]: 90%
- Population Fragmented Nuclei (%) [3]: 22% and 8%
- Population Healthy Nuclei (%) [3]: 66% and 84%
- Population Hoechst High Intensity Objects (%) [3]: 4% and 0%
- Population Membrane Permeable-Phenotype (%) [3]: 8% and 2%
- Population Mitochondria Different-Phenotype (%) [3]: 0% and 3%
- Population Mitotic Cells (%) [3]: 9% and 10%
- Population Normal (%) [3]: 95% and 99%
- Population Pyknosed Nuclei (%) [3]: 11% and 8%
- Population Tubulin-Different-Phenotype (%) [3]: 4% and 2%
- Total Cell Count [3]: 197 and 126
- Population Apoptotic (%) [4]: 93% and 88%
- Population Healthy Nuclei (%) [4]: 60% and 85%
- Population Hoechst High Intensity Objects (%) [4]: 1% and 0%
- Population Membrane Permeable-Phenotype (%) [4]: 7% and 5%
- Population Mitochondria Different-Phenotype (%) [4]: 0% and 1%
- Population Mitotic Cells (%) [4]: 6% and 11%
- Population Normal (%) [4]: 98% and 99%
- Population Pyknosed Nuclei (%) [4]: 7% and 4%
- Population Tubulin-Different-Phenotype (%) [4]: 2% and 1%
- Total Cell Count [4]: 230 and 216
- Population Apoptotic (%) [5]: 96% and 100%
- Population Fragmented Nuclei (%) [5]: 18% and 15%
- Population Healthy Nuclei (%) [5]: 71% and 79%
- Population Hoechst High Intensity Objects (%) [5]: 1%
- Population Membrane Permeable-Phenotype (%) [5]: 4%
- Population Mitochondria Different-Phenotype (%) [5]: 0% and 3%
- Population Mitotic Cells (%) [5]: 3% and 0%
- Population Normal (%) [5]: 98%
- Population Pyknosed Nuclei (%) [5]: 9% and 5%
- Population Tubulin-Different-Phenotype (%) [5]: 2% and 1%
- Total Cell Count [5]: 290 and 199
- Population Apoptotic (%) [6]: 85% and 94%
- Population Fragmented Nuclei (%) [6]: 30% and 10%
- Population Healthy Nuclei (%) [6]: 62% and 84%
- Population Hoechst High Intensity Objects (%) [6]: 1%
- Population Membrane Permeable-Phenotype (%) [6]: 6% and 4%
- Population Mitochondria Different-Phenotype (%) [6]: 2%
- Population Mitotic Cells (%) [6]: 14% and 5%
- Population Normal (%) [6]: 98%
- Population Pyknosed Nuclei (%) [6]: 7% and 5%
- Population Tubulin-Different-Phenotype (%) [6]: 3% and 2%
- Total Cell Count [6]: 282 and 344

Structure (SMILES): Cc1noc(-c2ccc(-c3ccc(CC(=O)O)cc3)cc2)c1NC(=O)O[C@H](C)c1ccccc1Cl
- Population Apoptotic (%) [1]: 95% and 85%
- Population Fragmented Nuclei (%) [1]: 21% and 19%
- Population Healthy Nuclei (%) [1]: 69% and 74%
- Population Hoechst High Intensity Objects (%) [1]: 4% and 0%
- Population Membrane Permeable-Phenotype (%) [1]: 7% and 2%
- Population Mitochondria Different-Phenotype (%) [1]: 5% and 2%
- Population Mitotic Cells (%) [1]: 5% and 14%
- Population Normal (%) [1]: 95% and 99%
- Population Pyknosed Nuclei (%) [1]: 9% and 7%
- Population Tubulin-Different-Phenotype (%) [1]: 4%
- Total Cell Count [1]: 231 and 101
- Population Apoptotic (%) [2]: 78% and 71%
- Population Fragmented Nuclei (%) [2]: 29% and 11%
- Population Healthy Nuclei (%) [2]: 61% and 83%
- Population Hoechst High Intensity Objects (%) [2]: 2%
- Population Membrane Permeable-Phenotype (%) [2]: 11% and 6%
- Population Mitochondria Different-Phenotype (%) [2]: 4% and 2%
- Population Mitotic Cells (%) [2]: 21% and 28%
- Population Normal (%) [2]: 97%
- Population Pyknosed Nuclei (%) [2]: 9% and 5%
- Population Tubulin-Different-Phenotype (%) [2]: 6%
- Total Cell Count [2]: 242 and 138
- Population Apoptotic (%) [3]: 96% and 77%
- Population Fragmented Nuclei (%) [3]: 19% and 15%
- Population Healthy Nuclei (%) [3]: 70% and 77%
- Population Hoechst High Intensity Objects (%) [3]: 2% and 0%
- Population Membrane Permeable-Phenotype (%) [3]: 5% and 4%
- Population Mitochondria Different-Phenotype (%) [3]: 4% and 3%
- Population Normal (%) [3]: 97% and 99%
- Population Pyknosed Nuclei (%) [3]: 9% and 7%
- Population Tubulin-Different-Phenotype (%) [3]: 3% and 6%
- Total Cell Count [3]: 277 and 125
- Population Apoptotic (%) [4]: 92% and 90%
- Population Fragmented Nuclei (%) [4]: 24% and 12%
- Population Healthy Nuclei (%) [4]: 65% and 80%
- Population Hoechst High Intensity Objects (%) [4]: 1% and 2%
- Population Membrane Permeable-Phenotype (%) [4]: 11% and 7%
- Population Mitochondria Different-Phenotype (%) [4]: 2%
- Population Mitotic Cells (%) [4]: 7% and 9%
- Population Normal (%) [4]: 98% and 97%
- Population Pyknosed Nuclei (%) [4]: 10% and 7%
- Population Tubulin-Different-Phenotype (%) [4]: 5% and 4%
- Total Cell Count [4]: 260 and 154
- Population Apoptotic (%) [5]: 97% and 86%
- Population Fragmented Nuclei (%) [5]: 15% and 18%
- Population Healthy Nuclei (%) [5]: 75% and 72%
- Population Hoechst High Intensity Objects (%) [5]: 1% and 0%
- Population Membrane Permeable-Phenotype (%) [5]: 6%
- Population Mitochondria Different-Phenotype (%) [5]: 3% and 4%
- Population Normal (%) [5]: 98% and 100%
- Population Pyknosed Nuclei (%) [5]: 9% and 8%
- Population Tubulin-Different-Phenotype (%) [5]: 3% and 4%
- Total Cell Count [5]: 408 and 170
- Population Apoptotic (%) [6]: 92% and 85%
- Population Fragmented Nuclei (%) [6]: 19% and 9%
- Population Healthy Nuclei (%) [6]: 72% and 78%
- Population Hoechst High Intensity Objects (%) [6]: 3% and 4%
- Population Membrane Permeable-Phenotype (%) [6]: 7% and 6%
- Population Mitochondria Different-Phenotype (%) [6]: 3% and 2%
- Population Mitotic Cells (%) [6]: 7% and 14%
- Population Normal (%) [6]: 96% and 95%
- Population Pyknosed Nuclei (%) [6]: 8% and 11%
- Population Tubulin-Different-Phenotype (%) [6]: 5% and 4%
- Total Cell Count [6]: 344 and 241
